Source: PubChem (The Scripps Research Institute Molecular Screening Center)
This is a sample that favours compounds with a hit; in the whole collection about 4.6% have one here.
TAAR1 ag – human TAAR1 agonists, primary screen, Fluo-8 calcium fluorescence, CHO RD-HGA16 cells | activation, % at 3 µM | AID 624467, 2012 | vehicle wells 0%, saturating PEA agonist 100% | 360,000 compounds, 0.99% hits;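 active = activation above the mean activation of all test compounds in the run plus 3 SD, cut at about 38% in these data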
Target sequence (Q96RJ0 whole entry, looked up): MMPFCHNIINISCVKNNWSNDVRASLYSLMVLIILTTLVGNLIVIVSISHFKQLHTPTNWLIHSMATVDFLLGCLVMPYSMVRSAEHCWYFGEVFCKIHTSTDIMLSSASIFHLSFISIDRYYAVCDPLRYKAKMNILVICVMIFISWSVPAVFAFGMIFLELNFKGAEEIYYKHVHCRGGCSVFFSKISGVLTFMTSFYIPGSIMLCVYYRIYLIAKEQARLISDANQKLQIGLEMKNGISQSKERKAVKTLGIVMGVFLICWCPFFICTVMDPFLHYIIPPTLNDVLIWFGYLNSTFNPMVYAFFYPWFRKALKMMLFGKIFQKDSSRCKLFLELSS
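test system = CHO RD-HGA16 cells carrying human TAAR1 plus Gα16 | schedule = 17-24 h seeding, 75 min 37 °C dye, 30 min RT | compound dosing = 3 µM single concentration | control set = DMSO and PEA EC100 | replicates = n 1 | signal = Fluo-8 fluorescence, 5 s baseline then 140 s kinetic read | measure = percent activation vs PEA EC100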
OX1R antag-1 – antagonists of human orexin 1 receptor (OX1R); Orexin/Hypocretin receptor type 1 (Homo sapiens), O43613; OX1R-expressing cells, FRET antagonist read-out; inhibition, % at 6.6 µM; 330,000 compounds, 1.8% hits; in the data active = inhibition mostly above about 38%, no sharp cut-off; inactive = mostly below about 40%;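 note: 0% = agonist challenge alone and 100% = reference antagonist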
Target sequence (O43613 whole entry, looked up): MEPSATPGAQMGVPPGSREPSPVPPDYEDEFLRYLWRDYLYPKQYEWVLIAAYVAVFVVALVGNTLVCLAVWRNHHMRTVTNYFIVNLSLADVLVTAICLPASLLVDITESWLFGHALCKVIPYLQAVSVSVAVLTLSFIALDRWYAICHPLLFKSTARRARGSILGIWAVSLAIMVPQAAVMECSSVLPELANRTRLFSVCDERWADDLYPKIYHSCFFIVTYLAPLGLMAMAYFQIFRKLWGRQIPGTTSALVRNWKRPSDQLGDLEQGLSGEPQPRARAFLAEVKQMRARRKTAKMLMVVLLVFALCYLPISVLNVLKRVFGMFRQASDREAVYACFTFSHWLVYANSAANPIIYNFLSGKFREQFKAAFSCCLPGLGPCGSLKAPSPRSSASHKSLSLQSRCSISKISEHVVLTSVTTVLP
GPR7 antagonist – GPR7 receptor antagonists, primary screen, cell-based, fluorescence, single concentration; Neuropeptides B/W receptor type 1 (Homo sapiens), P48145; GPR7-expressing cells, fluorescence antagonist assay; inhibition, % at 4.4 µM; 290,000 compounds, 1.1% hits; AID 1861, 2009; in the data active = inhibition above about 16%, passing the limit was not always enough;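 note: cells stimulated with the agonist NPW; 0% = agonist with vehicle and 100% = vehicle without agonist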
OX1R antag-2 – OX1R (HCRTR1) antagonists, primary screen, fluorescence, CHO/OX1R cells, Fluo-8 calcium, orexin A | inhibition, % at 5 µM | 330,000 compounds, 0.43% hits | Fluo-8 calcium fluorescence;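 active = inhibition above its plate's threshold, mean inhibition of all tested compounds on the plate plus 3 SD, cut at about 37% in these data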;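 note: 0% = orexin A challenge wells and 100% = SB-334867-A antagonist wells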
CHO parental Ca – ATP-evoked calcium signal inhibitors, parental CHO, primary screen, counter-screen for OX1R antagonist project, cell-based, fluorescence, Fluo-8 calcium dye | parental CHO-K1, ATP-induced calcium, Fluo-8 fluorescence | AID 463079, 2010 | 330,000 compounds, 0.63% hits | inhibition, % at 5.6 µM;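 active = inhibition above that plate's mean sample inhibition plus 3 SD, cut at about 26% in these data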;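 note: 0% = ATP-challenged DMSO wells and 100% = DMSO wells without ATP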
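material = parental CHO cells | also added = ATP as calcium-mobilizing challenge | dosing = single point at 5.6 µM | detection = intracellular calcium via Fluo-8 no-wash fluorescent dye | read-out = % inhibition | benchmarks = low control ATP plus DMSO, high control DMSO only | repeats = one well per compound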
TAAR1 antag – human TAAR1 antagonists, primary screen, Fluo-8 calcium fluorescence, CHO RD-HGA16 cells; Trace amine-associated receptor 1 (Homo sapiens), Q96RJ0; antagonist; inhibition, % at 3 µM; 360,000 compounds, 1.5% hits;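 active = inhibition above a per-plate cutoff, the mean inhibition of test compounds on that plate plus 3 SD, cut at about 49% in these data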;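 note: 0% = DMSO plus EC80 beta-PEA response and 100% = DMSO alone without agonist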
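Test system: CHO RD-HGA16 cells bearing hTAAR1 | Reagent: β-PEA, EC80 | Compound dosing: 3 µM, single point | Schedule: Dye loading 75 min at 37 °C, then 30 min room temperature | Signal: Calcium fluorescence with Fluo-8 | Evaluation: Percent inhibition of PEA-evoked calcium signal, max/basal emission ratio | Control set: DMSO-only wells and EC80 β-PEA-stimulated wells | Repeats: Singlicate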
OX1R HTRF confirm – OX1R (HCRTR1) antagonists, confirmation, cell-based, HTRF | OX1R-expressing cells, HTRF antagonist assay | shares compounds with OX1R antag-1 | 1,800 compounds, 49% hits | AID 492964, 2010 | inhibition, % at 6.6 µM; in the data active = inhibition above about 55%;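 note: CHO cells expressing OX1R stimulated with orexin A at about EC80; 0% = agonist challenge alone and 100% = reference antagonist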
CHO-K1 HTRF cnt – signal inhibition in parental CHO-K1 cells, counter-screen for OX1R antagonist project, cell-based, HTRF; shares compounds with OX1R antag-1; HTRF counterscreen; inhibition, % at 6.6 µM; 1,800 compounds, 48% hits; AID 493232, 2011; in the data active = inhibition above about 17%;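 note: 0% = agonist challenge with vehicle and 100% = vehicle alone without agonist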
nonsel antag count – nonselective antagonists in TAAR1 counter-screen cells, counter-screen for hTAAR1 antagonist project, cell-based, fluorescence, calcium | AID 651780, 2012 | counterscreen cell line, antagonist mode | shares compounds with TAAR1 antag | 2,400 compounds, 77% hits | inhibition, % at 3 µM; in the data active = inhibition above about 22%;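 note: CHO-Ga16 host cells stimulated with ATP at an EC80 level; 0% = agonist EC80 plus vehicle and 100% = vehicle without agonist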
TAAR1 ant conf – human TAAR1 antagonists, retest of hits, confirmation, cell-based, fluorescence; shares compounds with TAAR1 antag; TAAR1-expressing cells, fluorescence antagonist read-out; inhibition, % at 3 µM; 2,400 compounds, 40% hits; AID 651785, 2012; in the data active = inhibition above about 49%;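 note: CHO-Ga16 host cells challenged with agonist PEA near its EC80; 0% = agonist at EC80 plus vehicle and 100% = vehicle with no agonist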
Ga16 nonsel ag – calcium activation in Ga16-expressing cells, counter-screen for TAAR1 antagonist project, cell-based, fluorescence; agonist counterscreen; activation, % at 3 µM; shares compounds with TAAR1 antag; AID 651953, 2012; 2,400 compounds, 18% hits; in the data active = activation above about 12%;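 note: 0% = vehicle wells and 100% = saturating stimulus response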
TAAR1 ag counter – TAAR1 activation by candidate antagonists – cell-based, fluorescence, counter-screen for TAAR1 antagonist project. shares compounds with TAAR1 antag. hTAAR1 cell line, agonist mode. activation, % at 3 µM. 2,400 compounds, 2% hits; in the data active = activation above about 37%;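 note: CHO cells stably expressing TAAR1 with calcium dye readout; 0% = DMSO vehicle and 100% = full agonist response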
Active calls of the source: *; / = not tested or not shown.

SMILES	TAAR1 ag	OX1R antag-1	GPR7 antagonist	OX1R antag-2	CHO parental Ca	TAAR1 antag	OX1R HTRF confirm	CHO-K1 HTRF cnt	others
COc1ccc(/C=N/NC(=O)Nc2cccc3nsnc23)cc1OC	7.5	82.1*	10.4	19.2	-12.9	9.8	67.2*	-5.5
Cc1c(NC(=O)c2ccc(N3C(=O)C4C5C=CC(C5)C4C3=O)cc2)c(=O)n(-c2ccccc2)n1C (centres undefined)	16.9	6.4	-2.7	-6.4	10.4	-4.2	/	/
NS(=O)(=O)c1ccc(Nc2ccc([N+](=O)[O-])c3nonc23)cc1	2.3	132.1*	8.0	-1.9	4.3	-13.1	49.9	62.7*
Cc1cccnc1NC(=O)c1ccc([N+](=O)[O-])o1	7.5	116.2*	-5.0	0.3	2.3	17.6	35.8	57.5*
Cc1ccc(/C=c2\sc3n(c2=O)CN(c2cccc(Br)c2)CN=3)o1	14.9	80.4*	-1.1	-6.8	0.3	-5.2	18.1	12.5
CCC(=O)N1CCN(c2ccc(NC(=O)c3cc4ccccc4o3)cc2Cl)CC1	24.7	81.2*	-15.0	11.1	18.2	73.5*	33.5	7.2	nonsel antag count=49.3*;TAAR1 ant conf=66.3*;Ga16 nonsel ag=12.7*;TAAR1 ag counter=12.4
Cc1cccn2c(=O)c3cc(C(=O)NC(C)C)c(=N)n(Cc4ccncc4)c3nc12	-1.0	83.6*	-14.4	-27.3	-13.6	-2.6	49.6	56.8*
COC(=O)C1=C(C)N(Cc2ccccc2)C(=NCc2ccco2)N[C@H]1c1cccc(F)c1	14.7	6.7	/	-1.1	-21.8	21.0	/	/
CCNc1nc(OCCNS(=O)(=O)c2cc(C)ccc2C)nc(N(C)C)n1	-2.5	40.2	-5.8	-7.9	-2.8	-7.6	/	/
O=C(CCCCCNc1nc(=S)[nH]c2ccccc12)NCc1ccccc1Cl	7.2	19.8	-4.1	-37.4	-27.9	-4.2	/	/
CCOC(=O)c1cc(-c2ccncc2)nc2c1c(C)nn2C	2.4	16.0	-2.1	-32.9	-15.5	-29.8	/	/
Cc1noc(C)c1NC(=O)Nc1cccc2c1O[C@@H](CN(C)C)[C@@H](C)CN([C@H](C)CO)C2=O	10.2	18.3	/	6.8	-5.5	2.2	/	/
O=C(NN1C(=O)c2ccc(-c3ccc4c(c3)C(=O)N(NC(=O)c3cccnc3)C4=O)cc2C1=O)c1cccnc1	7.3	91.6*	-6.4	-8.8	-8.8	7.0	39.1	33.4*
COCCOC(=O)C1=C(C)NC(C)=C(C(=O)OCCOC)C1/C=C/c1ccccc1OC	0.2	77.7*	-8.2	-75.5	-9.7	7.7	22.9	-1.6
COc1cccc(C(=O)NCC(=O)N/N=C/c2c(C)[nH]c3ccccc23)c1	6.5	8.2	9.1	21.6	-3.8	17.3	/	/
COc1ccc(/C=C2\C(=O)N(Cc3ccc(F)cc3)CC(=O)N2Cc2ccccc2)cc1	4.7	28.2	-4.7	-9.4	-12.6	21.9	/	/
O=C(Nc1ccc(Cl)c(Cl)c1)N1CCC(N2CCCCC2)CC1	0.1	9.4	4.0	-16.9	-4.6	-21.3	/	/
CS(=O)(=O)c1ccc(S(=O)CC(=O)Oc2ccc(Cl)cc2)c([N+](=O)[O-])c1 (centres undefined)	/	116.3*	-11.3	-6.2	-9.6	/	39.7	38.0*
CCCCOC(=O)c1ccc(OC(=O)N2CCOCC2)cc1	3.0	14.8	-0.2	2.9	15.6	0.9	/	/
Cc1cc(C)n(C(=O)c2cc([N+](=O)[O-])cc([N+](=O)[O-])c2)n1	-2.0	103.5*	-4.7	0.6	6.4	-19.2	70.6*	61.9*
COc1ccc(-c2oc3ccc(N4CCOCC4)cc3c2C#CCO)cc1	7.2	80.9*	/	13.4	-11.4	58.5*	38.8	7.0	nonsel antag count=23.1*;TAAR1 ant conf=44.1;Ga16 nonsel ag=5.2;TAAR1 ag counter=9.6
CCOC(=O)c1ccc2[nH]c(C)c(C)c2c1	-1.3	92.9*	-6.7	23.8	-12.0	-11.7	65.8*	10.2
O=C1C(=O)c2ccccc2C(O)=C1CCCCl	/	80.2*	-1.8	-10.0	-7.0	/	77.4*	96.3*
CCOC(=O)c1c(C)oc2c1c(C(c1cccnc1)N1CCCCC1)c(O)c1ccccc12 (centres undefined)	2.5	95.0*	-4.7	-8.7	-27.2	-3.8	17.1	6.3
O=C(O)c1cccc(NS(=O)(=O)c2ccc(C3CCCCC3)cc2)c1	/	6.9	14.9	4.5	-7.9	/	/	/
COC(=O)c1cc(C(=O)OCC(=O)N(C)C2CCS(=O)(=O)C2)cc([N+](=O)[O-])c1 (centres undefined)	0.6	120.1*	-8.6	-8.0	-11.7	-10.6	88.4*	70.0*
COc1cc(C(=O)O)nc2ccc([N+](=O)[O-])cc12	6.2	88.1*	-14.3	-11.1	-11.7	-0.1	60.3*	98.4*
COc1cc(/C=N/NC(=O)c2sc3nc(C)cc(C)c3c2N)ccc1O	8.2	99.7*	-2.2	25.9	-10.8	33.6	97.7*	24.6*
O=C(CSCC(=O)OCn1nnc2ccccc2c1=O)Nc1ccc(Cl)cc1	12.9	34.0	-6.9	-14.0	-25.6	-16.0	/	/
Cc1ccc(S(=O)(=O)NCCOc2nc(N(C)C)nc(N(C)C)n2)cc1	5.2	90.3*	0.9	11.3	-1.7	-19.7	64.1*	2.7
